In ChEMBL document CHEMBL1944595, “1,4-diarylpiperazines and analogs as anti-tubercular agents: synthesis and biological evaluation” (Eur J Med Chem, 2012):

Legend:
[1] = Cytotoxicity against human HepG2/C3A cells after 24 hrs by neutral red assay; type: cell-based
Method in brief: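 C3A cells seeded at 40 000 per well and allowed to recover. Exposed 24 h at 37 °C, 5% CO2 to serial dilutions in DMEM + 10% FCS, tested from 10 to 0.1. Then 3 h neutral red uptake, extracted with ethanol/acetic acid, OD read at 530 nm with 620 nm reference. NI50 is the concentration reducing uptake by 50%.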

[2] = Selectivity index, ratio of IC50 for human HepG2/C3A cells to MIC for Mycobacterium tuberculosis H37Rv; type: functional
Method in brief: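 Selectivity index calculated as C3A neutral red NI50 (24 h) divided by the H37Rv luminometric MIC50.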

SMILES	IC50 [1] [µM]	Selectivity Index [2]
Cl.N=C(N)c1ccc(N2CCN(c3ccccc3)CC2)cc1	66.9	2.26
CNC(=N)c1ccc(N2CCN(c3ccccc3)CC2)cc1.Cl	71	4.45
CCNC(=N)c1ccc(N2CCN(c3ccccc3)CC2)cc1.Cl	41.7	3.49
CCCNC(=N)c1ccc(N2CCN(c3ccccc3)CC2)cc1.Cl	27.5	3.92
CCCCNC(=N)c1ccc(N2CCN(c3ccccc3)CC2)cc1.Cl	17.4	8.03
CCCCCNC(=N)c1ccc(N2CCN(c3ccccc3)CC2)cc1.Cl	11.2	9.39
CCCCCCNC(=N)c1ccc(N2CCN(c3ccccc3)CC2)cc1.Cl	6.71	25.38
CCCCCCCNC(=N)c1ccc(N2CCN(c3ccccc3)CC2)cc1.Cl	5.21	57.2
CCCCCCCCNC(=N)c1ccc(N2CCN(c3ccccc3)CC2)cc1.Cl	5.18	72.19
CCCCCCCCCCCCNC(=N)c1ccc(N2CCN(c3ccccc3)CC2)cc1.Cl	5.61	107.52
